ChEMBL document CHEMBL1135439, “Imidazo[2,1-i]purin-5-ones and related tricyclic water-soluble purine derivatives: potent A(2A)- and A(3)-adenosine receptor antagonists” (J Med Chem, 2002)
Values after ≈ are worked out from the molar mass of the structure shown.

Legend:
[1] = Water solubility of the compound; type: ADME; conditions: read-out: S
Adenosine receptor A2a [2] = target: T1, Adenosine receptor A2a (Rattus norvegicus, UniProt P30543); assay: Binding affinity to the adenosine A2A receptor by displacement of [3H]CGS-21680 in rat brain striatal membrane; type: cell membranes
T1 sequence (P30543 whole entry): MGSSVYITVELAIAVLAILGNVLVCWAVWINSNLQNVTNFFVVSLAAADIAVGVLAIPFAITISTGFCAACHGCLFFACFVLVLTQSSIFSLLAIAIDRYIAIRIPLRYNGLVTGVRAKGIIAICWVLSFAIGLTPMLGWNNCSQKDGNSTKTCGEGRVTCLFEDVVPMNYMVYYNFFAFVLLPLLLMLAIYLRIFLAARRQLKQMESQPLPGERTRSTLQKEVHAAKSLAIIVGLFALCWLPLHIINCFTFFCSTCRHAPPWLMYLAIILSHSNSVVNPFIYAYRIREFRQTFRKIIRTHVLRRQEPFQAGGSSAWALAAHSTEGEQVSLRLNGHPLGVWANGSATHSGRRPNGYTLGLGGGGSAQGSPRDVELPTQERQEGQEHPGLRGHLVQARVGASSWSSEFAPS

Adenosine receptor A1 [3] = target: T2, Adenosine receptor A1 (Rattus norvegicus, UniProt P25099); type: cell membranes, Brain
T2 sequence (P25099 whole entry): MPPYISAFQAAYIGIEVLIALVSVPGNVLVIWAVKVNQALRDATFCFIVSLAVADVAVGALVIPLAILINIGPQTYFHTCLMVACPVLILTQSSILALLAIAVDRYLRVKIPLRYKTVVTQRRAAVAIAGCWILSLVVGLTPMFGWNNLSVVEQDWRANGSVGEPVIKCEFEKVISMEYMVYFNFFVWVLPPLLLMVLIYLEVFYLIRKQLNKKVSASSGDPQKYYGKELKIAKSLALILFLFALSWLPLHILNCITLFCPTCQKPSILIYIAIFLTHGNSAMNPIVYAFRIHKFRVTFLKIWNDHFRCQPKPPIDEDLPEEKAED

Adenosine receptor A3 = target: T3, Adenosine receptor A3 (Homo sapiens, UniProt P0DMS8); assay: Binding affinity against human recombinant Adenosine A3 receptor stably expressed in HEK293 cells by displacing [125I]AB-MECA radioligand; type: cell-based
T3 sequence (P0DMS8 whole entry): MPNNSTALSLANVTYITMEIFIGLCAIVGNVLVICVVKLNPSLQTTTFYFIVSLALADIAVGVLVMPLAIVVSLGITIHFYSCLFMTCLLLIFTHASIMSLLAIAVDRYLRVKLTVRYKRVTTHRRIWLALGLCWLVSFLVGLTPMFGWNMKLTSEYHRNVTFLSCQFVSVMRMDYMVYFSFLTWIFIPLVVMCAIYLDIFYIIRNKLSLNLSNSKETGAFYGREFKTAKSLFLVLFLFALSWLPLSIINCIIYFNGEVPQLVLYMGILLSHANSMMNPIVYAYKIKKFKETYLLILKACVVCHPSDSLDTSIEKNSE

[4] = target: T4, Adenosine receptor A1 (Rattus norvegicus) (UniProt P25099); assay: Percent displacement of [3H]CHA from Adenosine A1 receptor of rat brain cortical membrane at 250 uM
T4 sequence (whole entry): T2 sequence (P25099 whole entry)
Outline: (§1)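 Single-concentration inhibition of [3H]CHA binding to rat cerebral cortical membrane A1 receptors, reported as percent displacement at the stated test concentration. Nonspecific binding was determined with 10 μM 2-chloroadenosine.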

[5] = target: T5, Adenosine receptor A3 (Homo sapiens) (UniProt P0DMS8); assay: Percent displacement against human recombinant Adenosine A3 receptor expressed in HEK293 cells by displacing [125I]AB-MECA at 100 uM; type: cell-based
T5 sequence (whole entry): T3 sequence (P0DMS8 whole entry)

[6] = target: Adenosine receptor A2a (Rattus norvegicus) (UniProt P30543); assay: (§2) Inhibition against A2A-Adenosine Receptor of rat PC12 cell membranes (functional antagonist activity); type: cell-based; conditions: PC-12
Chain of Adenosine receptor A2a (Rattus norvegicus) (P30543 whole entry): as the sequence (P30543 whole entry) above

[7] = target: T4, Adenosine receptor A1 (Rattus norvegicus); assay: (§3) Inhibition against Adenosine A1 receptor of rat fat cell membranes (functional antagonist activity)
[8] = target: T6, Adenosine receptor A2b (Mus musculus) (UniProt Q60614); assay: (§4) Inhibition against A2B-Adenosine Receptor in mouse NIH 3T3 fibroblast cell membranes (functional antagonist activity); type: cell-based
T6 sequence (whole entry): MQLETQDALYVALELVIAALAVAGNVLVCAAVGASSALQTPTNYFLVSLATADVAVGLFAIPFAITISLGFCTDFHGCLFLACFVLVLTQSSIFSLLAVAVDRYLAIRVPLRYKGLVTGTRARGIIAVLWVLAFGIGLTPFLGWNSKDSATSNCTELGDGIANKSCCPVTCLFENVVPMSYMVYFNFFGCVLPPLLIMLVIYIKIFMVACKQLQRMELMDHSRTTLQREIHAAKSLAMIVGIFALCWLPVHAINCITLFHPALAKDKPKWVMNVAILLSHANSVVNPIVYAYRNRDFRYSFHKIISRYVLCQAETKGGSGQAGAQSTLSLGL
Outline: (§5)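 Adenylate cyclase assay measuring antagonism of NECA-stimulated AC in rat PC12 membranes (A2A) or NIH 3T3 fibroblast membranes (A2B). KB was obtained from the Schild equation, using the ratio of NECA EC50 values with and without antagonist.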

[9] = target: T6, Adenosine receptor A2b (Mus musculus); assay: Inhibition against A2B-Adenosine Receptor in mouse NIH 3T3 fibroblast cell membranes; type: cell-based
Outline: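 Functional adenylate cyclase assay in NIH 3T3 fibroblast cell membranes: test compounds antagonize NECA-induced stimulation of AC (cAMP accumulation). K_B is calculated with the Schild equation from the ratio of NECA EC50 values with and without antagonist.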

[10] = target: Adenosine receptor A2a (Rattus norvegicus) (UniProt P30543); assay: Binding affinity against Adenosine A2A receptor by displacement of [3H]CGS-21680 radioligand in rat brain striatal membrane at 30 uM; type: cell membranes
Outline: (§6)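 Single-concentration inhibition of [3H]CGS21680 binding to rat striatal membrane A2A receptors, reported as percent displacement at the stated test concentration. Nonspecific binding was defined with 20 μM 2-chloroadenosine.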

[11] = target: T4, Adenosine receptor A1 (Rattus norvegicus); assay: Percent displacement of [3H]CHA from Adenosine A1 receptor of rat brain cortical membrane at 3 uM; outline: as §1
[12] = target: T4, Adenosine receptor A1 (Rattus norvegicus); assay: Percent displacement of [3H]CHA from Adenosine A1 receptor of rat brain cortical membrane at 30 uM; outline: as §1
Adenosine receptor A1 [13] = target: T2, Adenosine receptor A1; assay: as §3
Outline: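 Adenylate cyclase assay in rat fat cell membranes measuring antagonism of R-PIA-elicited AC inhibition. KB was obtained from the Schild equation, using the ratio of R-PIA IC50 values with and without antagonist.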

Adenosine receptor A2b = target: T7, Adenosine receptor A2b (Mus musculus, UniProt Q60614); assay: as §4; type: cell-based; outline: as §5
T7 sequence (Q60614 whole entry): T6 sequence (whole entry)

Adenosine receptor A2a [14] = target: T1, Adenosine receptor A2a; assay: as §2; type: cell-based, PC-12; outline: as §5
[15] = target: T5, Adenosine receptor A3 (Homo sapiens); assay: Percent displacement against human Adenosine A3 receptor expressed in HEK293 cells by displacing [125I]AB-MECA at 10 uM; type: cell-based
[16] = target: Adenosine receptor A2a (Rattus norvegicus) (UniProt P30543); assay: Percent displacement of [3H]CGS-21680 from Adenosine A2A receptor of rat brain striatal membrane at 30 uM; outline: as §6
[17] = target: T4, Adenosine receptor A1 (Rattus norvegicus); assay: Percent displacement of [3H]CHA from Adenosine A1 receptor of rat brain cortical membrane at 10 uM; outline: as §1
[18] = Water solubility was determined.; type: ADME
Outline: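 A saturated aqueous solution was prepared and the undissolved residue filtered off. The filtrate was diluted with water and its UV absorbance read at λmax. Concentration was calculated from a previously determined calibration curve for each compound.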

Row | SMILES | Ki (Adenosine receptor A2a [2]) [µM] | Ki (Adenosine receptor A1 [3]) [µM] | also measured
1 | Cn1c(=O)c2nc(/C=C/c3ccccc3)[nH]c2n(C)c1=O | – | – | solubility [1]: 0.00022 mM (≈ 0.0621 µg/mL)
2 | CC[C@H]1CN2C(=O)N(C)c3nc(-c4ccccc4)n(C)c3C2=N1 | 16.2 | 4.7 | –
3 | CC[C@@H]1CN2C(=O)N(C)c3nc(/C=C/c4ccccc4)n(C)c3C2=N1 | 0.547 | 21.7 | Ki (Adenosine receptor A3): 1.7 µM
4 | CC[C@H]1CN2C(=O)N(C)c3ncn(C)c3C2=N1 | 10.9 | – | Displacement [4]: 50%
5 | CC[C@@H]1CN2C(=O)N(C)c3[nH]c(/C=C/c4ccccc4)nc3C2=N1 | 0.89 | 0.95 | Ki (Adenosine receptor A3): 0.64 µM
6 | C[C@H]1CN=C2c3c(ncn3C)N(C)C(=O)N21 | 12 | 70 | –
7 | CCC1CN2C(=O)N(C)c3ncn(C)c3C2=N1 (configuration not stated) | 16.2 | – | Displacement [5]: 28%; Displacement [4]: 46%
8 | CN1C(=O)N2CCN=C2c2c1nc(-c1ccccc1)n2C | 20.3 | 9.7 | Ki (Adenosine receptor A3): 3.33 µM; solubility [1]: 1.45 mM (≈ 408 µg/mL)
9 | Cn1c(=O)[nH]c2nc(-c3ccccc3)n(C)c2c1=O | – | – | Kb [6]: 5.7 µM; Kb [7]: 0.32 µM; Kb [8]: 5.2 µM
10 | CCC1CN2C(=O)N(C)c3[nH]c(-c4ccccc4)nc3C2=N1 (configuration not stated) | 3.1 | 0.265 | –
11 | CC1CN=C2c3c(ncn3C)N(C)C(=O)N21 (configuration not stated) | 64.6 | 59 | –
12 | Cn1c(=O)c2c(ncn2C)n(C)c1=O | – | – | Kb [8]: 25 µM
13 | Cn1c(=O)c2[nH]cnc2n(C)c1=O.O [THEOPHYLLINE] | – | – | Kb [9]: 16 µM; solubility [1]: 44.4 mM
14 | C[C@@H]1CN2C(=O)N(C)c3ncn(C)c3C2=N1 | – | – | Displacement [10]: 12%; Displacement [11]: 14%
15 | C[C@@H]1CN=C2c3c(ncn3C)N(C)C(=O)N21 | 50.4 | 23 | –
16 | CN1C(=O)N2CCCCN=C2c2c1ncn2C | 18.5 | 19.8 | –
17 | CC[C@H]1CN2C(=O)N(C)c3[nH]c(/C=C/c4ccccc4)nc3C2=N1 | 0.67 | 0.73 | –
18 | CC[C@@H]1CN2C(=O)N(C)c3ncn(C)c3C2=N1 | 28.3 | 75.5 | –

Row | SMILES | Ki (Adenosine receptor A2a [2]) [µM] | Ki (Adenosine receptor A1 [3]) [µM] | also measured
19 | CN1C(=O)N2CCCN=C2c2c1ncn2C | 28.5 | 43.2 | –
20 | CC[C@@H]1CN2C(=O)N(C)c3nc(-c4ccccc4)[nH]c3C2=N1 | 2.1 | 0.44 | Kb [6]: 2.5 µM; Kb [7]: 0.43 µM; Kb [8]: 2.1 µM
21 | Cn1cnc2c1C1=NCCN1C(=O)N2Cc1ccccc1 | 16.1 | – | Displacement [12]: 24%
22 | CCCn1c(=O)[nH]c(=O)c2nc[nH]c21 | – | – | Kb [9]: 18 µM
23 | Cn1c(-c2ccccc2)nc2c1C1=NCCN1C(=O)N2 | 11.9 | 1.83 | KB (Adenosine receptor A1 [13]): 500 nM; Ki (Adenosine receptor A3): 0.047 µM; KB (Adenosine receptor A2b): 7 µM; KB (Adenosine receptor A2a [14]): 17.2 µM
24 | Cn1c(=O)c2c(nc(/C=C/c3ccccc3)n2C)n(C)c1=O | – | – | solubility [1]: 0.0028 mM (≈ 0.83 µg/mL)
25 | Cn1c(=O)c2c(nc(-c3ccccc3)n2C)n(C)c1=O | – | – | solubility [1]: 0.487 mM (≈ 132 µg/mL)
26 | CCC1CN2C(=O)N(C)c3nc(-c4ccccc4)n(C)c3C2=N1 (configuration not stated) | 19.2 | 6.1 | Displacement [15]: 17%
27 | CN1C(=O)N2CCCN=C2c2c1nc(Cl)n2C | 11.9 | 10.5 | –
28 | Cn1cnc2c1C1=NCCN1C(=O)N2 | 40.9 | 65.5 | –
29 | Cn1c(=O)c2[nH]c(-c3ccccc3)nc2n(C)c1=O [8-PHENYL THEOPHYLLINE] | 0.83 | – | –
30 | CC[C@H]1CN2C(=O)N(C)c3[nH]c(-c4ccccc4)nc3C2=N1 | 3.33 | 0.115 | Kb [6]: 4.3 µM; Kb [7]: 0.063 µM; Kb [8]: 7.6 µM
31 | CN1C(=O)N2CCCCC/N=C\2c2c1ncn2C | 51 | 60.3 | –
32 | C[C@H]1CN2C(=O)N(C)c3ncn(C)c3C2=N1 | – | – | Displacement [16]: 46%; Displacement [17]: 10%
33 | CN1C(=O)N2CCN=C2c2c1ncn2C | 20.7 | 79.6 | solubility [18]: 1210 mM (≈ 248000 µg/mL); Displacement [15]: 40%
34 | CC[C@H]1CN2C(=O)N(C)c3nc(/C=C/c4ccccc4)n(C)c3C2=N1 | 0.424 | 14.9 | Kb [6]: 1 µM; Kb [7]: 33 µM; Kb [8]: 3.7 µM; Ki (Adenosine receptor A3): 30.6 µM
35 | CC[C@@H]1CN2C(=O)N(C)c3nc(-c4ccccc4)n(C)c3C2=N1 | 36.3 | 17.5 | –
